Assay results published in ChEMBL document CHEMBL3351225, “Design, synthesis, and structure-activity and structure-pharmacokinetic relationship studies of novel [6,6,5] tricyclic fused oxazolidinones leading to the discovery of a potent, selective, and orally bioavailable FXa inhibitor” (J Med Chem, 2014).

Assays:
Coagulation factor X = Coagulation factor X (Homo sapiens, UniProt P00742); assay: Inhibition of human factor 10a using N-Z-D-Arg-Gly-Arg-pNA, S-2765 chromogenic substrate
Plasma [1] = assay: Anticoagulant activity in citrated rabbit plasma assessed as drug concentration required to double plasma clotting time preincubated for 10 mins at 37 degC by coagulometry; format: functional, Oryctolagus cuniculus
Procedure, shortened: (§1)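 Test compound or DMSO added to citrated rabbit plasma (3.8% sodium citrate, 10:90 v/v) and preincubated 10 min at 37 °C. PT and aPTT clotting times measured on a coagulometer with commercial kits. Activity expressed as the concentration needed to double plasma clotting time (CT2, μM).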

Plasma [2] = assay: Anticoagulant activity in citrated rabbit plasma assessed as activated partial thromboplastin time preincubated for 10 mins at 37 degC by coagulometry; format: functional, Oryctolagus cuniculus; procedure, shortened: as §1
[3] = Cmax in Sprague-Dawley rat at 10 mg/kg, po; format: ADME, organism-based; design: dose 10 mg/kg, route oral; conditions: in vivo
Procedure, shortened: (§2)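 Male Sprague-Dawley rats, 200−220 g, four per group. Vehicle was 5% DMSO + 5% Tween-80 in 90% saline. The reference drug was given in 10% DMSO + 10% Tween-80 + 80% PEG400 (40% solution in saline). Serial retrobulbar vein samples were quantified by LC-MS. Parameters came from noncompartmental analysis of mean plasma concentrations.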

[4] = Tmax in Sprague-Dawley rat at 10 mg/kg, po; format: ADME, organism-based; design: dose 10 mg/kg, route oral; conditions: in vivo; procedure, shortened: as §2
[5] = Elimination half life in Sprague-Dawley rat at 10 mg/kg, po; format: ADME, organism-based; design: dose 10 mg/kg, route oral; conditions: in vivo, read-out: beta t1/2 (converted); procedure, shortened: as §2
[6] = Elimination half life in Sprague-Dawley rat at 3 mg/kg, iv; format: ADME, organism-based; design: dose 3 mg/kg, route intravenous; conditions: in vivo, read-out: beta t1/2 (converted); procedure, shortened: as §2
[7] = AUC (0 to infinity) in Sprague-Dawley rat at 10 mg/kg, po; format: ADME, organism-based; design: time infinity, dose 10 mg/kg, route oral; conditions: plasma; procedure, shortened: as §2
[8] = AUC (0 to infinity) in Sprague-Dawley rat at 3 mg/kg, iv; format: ADME, organism-based; design: time infinity, dose 3 mg/kg, route intravenous; conditions: plasma; procedure, shortened: as §2
[9] = Plasma clearance in Sprague-Dawley rat at 3 mg/kg, iv; format: ADME, organism-based; design: dose 3 mg/kg, route intravenous; procedure, shortened: as §2
[10] = Volume of distribution at steady state in Sprague-Dawley rat at 3 mg/kg, iv; format: ADME, organism-based; design: dose 3 mg/kg, route intravenous; conditions: in vivo, read-out: Vdss; procedure, shortened: as §2
[11] = Oral bioavailability in Sprague-Dawley rat at 10 mg/kg; format: ADME, organism-based; conditions: in vivo; procedure, shortened: as §2
Prothrombin = Prothrombin (Homo sapiens, UniProt P00734); assay: Inhibition of human factor 2a using L-pyro-Glu-Pro-ArgpNA, S-2366 chromogenic substrate
Procedure, shortened: (§3)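 Human enzyme and inhibitor were premixed and preincubated, then the chromogenic substrate was added. Substrate levels: 300 μM S-2765 (FXa, trypsin); 200 μM S-2366 (FIIa); 2 mM S-2366 (FVIIa, FXIa). pNA release was monitored continuously at 405 nm for 20 min at 37 °C. IC50 was obtained by nonlinear regression.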

Coagulation factor VII = biological target: T1, Coagulation factor VII (Homo sapiens, UniProt P08709); assay: Inhibition of human factor 7a using S-2366 chromogenic substrate; procedure, shortened: as §3
T1 sequence (P08709 whole entry): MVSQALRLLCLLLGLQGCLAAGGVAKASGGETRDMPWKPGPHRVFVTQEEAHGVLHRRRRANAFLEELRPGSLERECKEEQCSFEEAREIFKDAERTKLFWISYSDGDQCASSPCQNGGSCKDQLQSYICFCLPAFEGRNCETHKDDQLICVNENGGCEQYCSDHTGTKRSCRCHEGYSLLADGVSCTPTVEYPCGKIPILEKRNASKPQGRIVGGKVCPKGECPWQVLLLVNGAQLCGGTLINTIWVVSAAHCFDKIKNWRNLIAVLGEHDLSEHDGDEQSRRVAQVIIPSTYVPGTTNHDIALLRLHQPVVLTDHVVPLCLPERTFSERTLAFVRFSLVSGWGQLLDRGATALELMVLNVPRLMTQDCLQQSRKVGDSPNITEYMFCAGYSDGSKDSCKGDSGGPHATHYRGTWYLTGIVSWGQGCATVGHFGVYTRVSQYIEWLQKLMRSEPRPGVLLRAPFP

Coagulation factor IX = Coagulation factor IX (Homo sapiens, UniProt P00740); assay: Inhibition of human factor 9a using CH3SO2-(D)CHG Gly-Arg-pNA, Biophen-CS51 chromogenic substrate
Sequence of Coagulation factor IX (P00740 47-191 limits assumed): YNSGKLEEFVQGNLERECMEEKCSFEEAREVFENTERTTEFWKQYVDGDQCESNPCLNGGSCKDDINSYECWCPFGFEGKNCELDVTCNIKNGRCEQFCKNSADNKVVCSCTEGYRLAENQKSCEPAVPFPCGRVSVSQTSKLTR
Sequence of Coagulation factor IX (P00740 227-461 limits assumed): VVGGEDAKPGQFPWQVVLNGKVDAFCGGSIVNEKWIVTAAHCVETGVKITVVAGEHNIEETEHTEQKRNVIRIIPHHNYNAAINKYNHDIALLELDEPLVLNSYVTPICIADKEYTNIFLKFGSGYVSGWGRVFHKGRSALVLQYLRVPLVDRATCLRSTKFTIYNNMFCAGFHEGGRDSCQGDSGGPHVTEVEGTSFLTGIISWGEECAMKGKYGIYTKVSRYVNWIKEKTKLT

Trypsin = Trypsin (Homo sapiens, UniProt P07477+P07478+P35030); assay: Inhibition of human trypsin using N-Z-D-Arg-Gly-Arg-pNA, S-2765 chromogenic substrate; format: protein assay; procedure, shortened: as §3
Coagulation factor XI = Coagulation factor XI (Homo sapiens, UniProt P03951); assay: Inhibition of human factor 11a using S-2366 chromogenic substrate; procedure, shortened: as §3
Sequence of Coagulation factor XI (P03951 19-387 limits assumed): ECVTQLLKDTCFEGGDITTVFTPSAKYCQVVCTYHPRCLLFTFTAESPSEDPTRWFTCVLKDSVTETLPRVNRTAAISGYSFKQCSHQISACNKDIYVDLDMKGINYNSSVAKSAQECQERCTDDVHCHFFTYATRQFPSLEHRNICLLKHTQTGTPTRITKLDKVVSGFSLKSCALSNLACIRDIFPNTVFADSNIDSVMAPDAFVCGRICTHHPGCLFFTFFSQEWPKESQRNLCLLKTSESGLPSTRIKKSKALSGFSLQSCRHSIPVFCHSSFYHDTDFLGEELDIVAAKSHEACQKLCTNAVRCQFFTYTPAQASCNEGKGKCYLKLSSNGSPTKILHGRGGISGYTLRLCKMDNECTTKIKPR
Sequence of Coagulation factor XI (P03951 388-625 limits assumed): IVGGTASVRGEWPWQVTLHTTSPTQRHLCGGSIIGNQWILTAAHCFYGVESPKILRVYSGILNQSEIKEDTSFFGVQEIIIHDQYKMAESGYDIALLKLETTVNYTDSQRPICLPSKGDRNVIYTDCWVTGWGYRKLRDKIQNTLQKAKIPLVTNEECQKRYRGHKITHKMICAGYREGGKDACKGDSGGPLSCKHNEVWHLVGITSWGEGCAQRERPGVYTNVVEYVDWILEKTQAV

Sequence of Coagulation factor X (P00742 41-179 limits assumed): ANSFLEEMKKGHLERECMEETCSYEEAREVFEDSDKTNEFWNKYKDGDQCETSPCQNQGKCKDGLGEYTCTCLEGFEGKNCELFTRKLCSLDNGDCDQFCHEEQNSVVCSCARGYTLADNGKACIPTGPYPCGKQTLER
Sequence of Coagulation factor X (P00742 235-488 limits assumed): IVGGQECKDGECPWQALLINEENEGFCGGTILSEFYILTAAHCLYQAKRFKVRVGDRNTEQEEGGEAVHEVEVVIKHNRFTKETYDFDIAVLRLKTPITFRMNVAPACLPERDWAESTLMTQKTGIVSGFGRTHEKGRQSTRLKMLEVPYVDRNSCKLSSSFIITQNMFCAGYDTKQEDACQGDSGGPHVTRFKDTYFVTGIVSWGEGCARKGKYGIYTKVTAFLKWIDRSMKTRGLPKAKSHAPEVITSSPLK

IC50 (Coagulation factor X) [nM]	Structure (SMILES)	also measured
50.5	O=C(NC[C@@H]1OC(=O)N2c3ccc(N4CCCCC4=O)cc3S(=O)(=O)C[C@@H]12)c1ccc(Cl)s1	–
1220	O=C(NC[C@@H]1OC(=O)N2c3ccc(N4CC[C@H](O)CC4=O)cc3OC[C@@H]12)c1ccc(Cl)s1	–
190	O=C(NC[C@@H]1OC(=O)N2c3ccc(N4CCNCC4=O)cc3OC[C@@H]12)c1ccc(Cl)s1	–
1210	O=C(NC[C@@H]1OC(=O)N2c3ccc(N4CCOCC4=O)cc3OC[C@@H]12)C(=O)Nc1ccc(Cl)cn1	–
25900	O=C(NC[C@@H]1OC(=O)N2c3ccc(N4CCOCC4=O)cc3OC[C@@H]12)c1cc2cc(Cl)ccc2s1	–
4780	COc1ccc(C(=O)NC[C@@H]2OC(=O)N3c4ccc(N5CCOCC5=O)cc4OC[C@@H]23)cc1	–
730	O=C(NC[C@@H]1OC(=O)N2c3ccc(N4CCOC4=O)cc3OC[C@@H]12)c1ccc(Cl)s1	–
45.2	O=C(NC[C@@H]1OC(=O)N2c3ccc(N4CCOCC4=O)cc3SC[C@@H]12)c1ccc(Cl)cc1	–
710	O=C(NC[C@@H]1OC(=O)N2c3ccc(N4CCOCC4=O)cc3OC[C@@H]12)c1ccc(Cl)cn1	–
8180	CC(C)(C)OC(=O)N1C[C@H]2[C@H](CNC(=O)c3ccc(Cl)s3)OC(=O)N2c2ccc(N3CCCCC3=O)cc21	–
> 100000	O=C(NC[C@@H]1OC(=O)N2c3ccc(N4CCOCC4=O)cc3OC[C@@H]12)c1sc2cc(Cl)ccc2c1Cl	–
15.2	O=C(NC[C@@H]1OC(=O)N2c3ccc(N4CCCCC4=O)cc3NC[C@@H]12)c1ccc(Cl)s1	–
87.2	CC(=O)N(C)c1ccc2c(c1)OC[C@H]1[C@H](CNC(=O)c3ccc(Cl)s3)OC(=O)N21	–
32.1	O=C(NC[C@@H]1OC(=O)N2c3ccc(N4CCOCC4=O)cc3OC[C@@H]12)Nc1ccc(Cl)cc1	–
64	O=C(NC[C@@H]1OC(=O)N2c3ccc(N4CCOCC4=O)cc3[S+]([O-])C[C@@H]12)c1ccc(Cl)s1 (stereo not given in full)	–

More lines, now with the values behind:

Structure (SMILES)	IC50 (Coagulation factor X) [nM]	also measured
O=C(NC[C@@H]1OC(=O)N2c3ccc(N4CCOCC4=O)cc3S(=O)(=O)C[C@@H]12)c1ccc(Cl)s1	17.4	Activity (Plasma [1]): 0.47 µM; 2aPTT (Plasma [2]): 0.76 µM; Cmax [3]: 917 ng/mL; Tmax [4]: 0.38 h; half-life [5]: 2.14 h; half-life [6]: 0.54 h; AUC(0-inf) [7]: 1540 ng·h/mL; AUC(0-inf) [8]: 6120 ng·h/mL; clearance [9]: 8.22 mL/min/kg; Vd [10]: 0.154 L/kg; bioavailability [11]: 7.3%
O=C(NC[C@@H]1OC(=O)N2c3ccc(N4CCOCC4=O)cc3OC[C@@H]12)c1cc2cccc(Cl)c2s1	> 100000	–
CN1CCN(c2ccc3c(c2)OC[C@H]2[C@H](CNC(=O)c4ccc(Cl)s4)OC(=O)N32)C(=O)C1	2210	–
CO[C@H]1CCN(c2ccc3c(c2)OC[C@H]2[C@H](CNC(=O)c4ccc(Cl)s4)OC(=O)N32)C(=O)C1	1860	–
O=C(Nc1ccc(Cl)s1)[C@@H]1OC(=O)N2c3ccc(N4CCOCC4=O)cc3OC[C@@H]12	> 100000	–
O=C(NC[C@@H]1OC(=O)N2c3ccc(N4CC[C@H](F)CC4=O)cc3OC[C@@H]12)c1ccc(Cl)s1	46.6	–
O=C(Nc1ccc(Cl)cn1)[C@@H]1OC(=O)N2c3ccc(N4CCOCC4=O)cc3OC[C@@H]12	> 100000	–
O=C(NC[C@@H]1OC(=O)N2c3ccc(N4CCN(S(=O)(=O)c5ccccc5)CC4=O)cc3OC[C@@H]12)c1ccc(Cl)s1	5530	–
NS(=O)(=O)c1ccccc1-c1ccc2c(c1)OC[C@H]1[C@H](CNC(=O)c3ccc(Cl)s3)OC(=O)N21	60.6	Activity (Plasma [1]): 4.58 µM; 2aPTT (Plasma [2]): 4.86 µM; Cmax [3]: 3630 ng/mL; Tmax [4]: 1 h; half-life [5]: 1.65 h; half-life [6]: 1.38 h; AUC(0-inf) [7]: 12300 ng·h/mL; AUC(0-inf) [8]: 12200 ng·h/mL; clearance [9]: 4.22 mL/min/kg; Vd [10]: 0.35 L/kg; bioavailability [11]: 29%
CS(=O)(=O)N1CCN(c2ccc3c(c2)OC[C@H]2[C@H](CNC(=O)c4ccc(Cl)s4)OC(=O)N32)C(=O)C1	4180	–
O=C(NC[C@@H]1OC(=O)N2c3ccc(N4CCOCC4=O)cc3OC[C@@H]12)C(Cl)Cl	52700	–
O=C(NC[C@@H]1OC(=O)N2c3ccc(N4CCCCC4=O)cc3SC[C@@H]12)c1ccc(Cl)s1	4.89	Activity (Plasma [1]): 0.64 µM; 2aPTT (Plasma [2]): 0.62 µM
O=C(NC[C@@H]1OC(=O)N2c3ccc(N4CCCCC4=O)cc3CC[C@@H]12)c1ccc(Cl)s1	6.59	–
O=C(NC[C@@H]1OC(=O)N2c3ccc(N4CCOCC4=O)cc3CC[C@@H]12)c1ccc(Cl)s1	4.71	IC50 (Prothrombin): > 100000 nM; IC50 (Coagulation factor VII): > 100000 nM; IC50 (Coagulation factor IX): > 100000 nM; IC50 (Trypsin): > 100000 nM; IC50 (Coagulation factor XI): > 100000 nM; Activity (Plasma [1]): 0.37 µM; 2aPTT (Plasma [2]): 0.33 µM; Cmax [3]: 3020 ng/mL; Tmax [4]: 2.3 h; half-life [5]: 3.54 h; half-life [6]: 0.74 h; AUC(0-inf) [7]: 14200 ng·h/mL; AUC(0-inf) [8]: 20400 ng·h/mL; clearance [9]: 2.48 mL/min/kg; Vd [10]: 0.144 L/kg; bioavailability [11]: 20.4%
O=C(NC[C@@H]1OC(=O)N2c3ccc(N4CCOCC4=O)cc3OC[C@@H]12)c1cc2ccc(Cl)cc2s1	1750	–
O=C(NC[C@@H]1OC(=O)N2c3ccc(N4CCC5(CC4=O)OCCO5)cc3OC[C@@H]12)c1ccc(Cl)s1	2510	–
O=C(NC[C@@H]1OC(=O)N2c3ccc(N4CCOCC4=O)cc3OC[C@H]12)c1ccc(Cl)s1	57.8	–

Structure (SMILES)	IC50 (Coagulation factor X) [nM]	also measured
O=C(NC[C@@H]1OC(=O)N2c3ccc(N4CCOCC4=O)cc3OC[C@@H]12)c1cnc(Cl)s1	7060	–
O=C(NC[C@@H]1OC(=O)N2c3ccc(N4CCOCC4=O)cc3OC[C@@H]12)c1cc(Cl)c(Cl)s1	8080	–
O=C(NC[C@@H]1OC(=O)N2c3ccc(N4CCOCC4=O)cc3OC[C@@H]12)C(=O)Nc1ccc(Cl)s1	560	–
O=C(NC[C@@H]1OC(=O)N2c3ccc(N4CCOCC4=O)cc3OC[C@@H]12)Nc1ccc(Cl)s1	88.5	–
CS(=O)(=O)c1ccccc1-c1ccc2c(c1)SC[C@H]1[C@H](CNC(=O)c3ccc(Cl)cc3)OC(=O)N21	1610	–
O=C(NC[C@@H]1OC(=O)N2c3ccc(N4CCOCC4=O)cc3OC[C@@H]12)c1ccc(Cl)cc1	160	Activity (Plasma [1]): 1.06 µM; 2aPTT (Plasma [2]): 0.93 µM
O=C(NC[C@@H]1OC(=O)N2c3ccc(N4CC[C@@H](O)CC4=O)cc3OC[C@@H]12)c1ccc(Cl)s1	130	–
CCN1CCN(c2ccc3c(c2)OC[C@H]2[C@H](CNC(=O)c4ccc(Cl)s4)OC(=O)N32)C(=O)C1	15800	–
O=C(NC[C@@H]1OC(=O)N2c3ccc(N4CCN(Cc5ccccc5)CC4=O)cc3OC[C@@H]12)c1ccc(Cl)s1	11400	–
CC(=O)N1CCN(c2ccc3c(c2)OC[C@H]2[C@H](CNC(=O)c4ccc(Cl)s4)OC(=O)N32)C(=O)C1	74.8	–
CO[C@@H]1CCN(c2ccc3c(c2)OC[C@H]2[C@H](CNC(=O)c4ccc(Cl)s4)OC(=O)N32)C(=O)C1	590	–
O=C(NC[C@@H]1OC(=O)N2c3ccc(N4CC[C@@H](F)CC4=O)cc3OC[C@@H]12)c1ccc(Cl)s1	40.6	–
O=C(NC[C@@H]1OC(=O)N2c3ccc(N4CCOCC4=O)cc3OC[C@@H]12)C(=O)Nc1ccc(Cl)cc1	310	–
O=C(NC[C@@H]1OC(=O)N2c3ccc(N4CCOCC4=O)cc3OC[C@@H]12)c1cc2c(Cl)cccc2s1	> 100000	–
O=C(CSCCCl)NC[C@@H]1OC(=O)N2c3ccc(N4CCOCC4=O)cc3OC[C@@H]12	> 100000	–
CS(=O)(=O)c1ccccc1-c1ccc2c(c1)SC[C@H]1[C@H](CNC(=O)c3ccc(Cl)s3)OC(=O)N21	20.9	–
